Source: PMC8988011 (The Journal of Biological Chemistry, 2022)

Assays:
[1] = test system: SKOV3 cells; test: Growth in U-bottom low-attachment plates; type: cell-based, Human; settings: with GA-017, 4 days, Fig. 3J
[2] = target: T1, LATS1 (Homo sapiens, UniProt O95835); test: Kinase assay; type: biochemical
T1 sequence (O95835 589-1130 limits assumed): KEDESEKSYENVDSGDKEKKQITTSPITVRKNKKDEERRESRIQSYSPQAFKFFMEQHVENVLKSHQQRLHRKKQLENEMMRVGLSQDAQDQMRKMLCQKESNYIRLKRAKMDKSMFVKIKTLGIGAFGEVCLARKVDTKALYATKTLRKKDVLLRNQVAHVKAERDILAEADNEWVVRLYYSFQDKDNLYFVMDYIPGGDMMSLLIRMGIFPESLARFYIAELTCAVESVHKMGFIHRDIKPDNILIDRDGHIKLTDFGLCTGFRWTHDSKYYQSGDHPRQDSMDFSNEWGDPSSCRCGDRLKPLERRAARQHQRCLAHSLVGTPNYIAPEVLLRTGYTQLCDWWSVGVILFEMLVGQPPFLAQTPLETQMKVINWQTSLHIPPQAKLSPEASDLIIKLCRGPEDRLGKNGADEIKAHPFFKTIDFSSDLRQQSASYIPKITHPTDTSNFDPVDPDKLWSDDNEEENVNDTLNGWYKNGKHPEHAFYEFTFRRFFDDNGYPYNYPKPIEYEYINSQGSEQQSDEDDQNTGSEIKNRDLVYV
In short: (§1)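 LATS1 and LATS2 activity was measured with a fluorescence kinase/ADP kit following the maker's protocol in 384-well format. IC50 came from dose-response inhibition curves at 400 μM ATP. Mode of inhibition was assessed from Lineweaver-Burk plots of reaction velocity at ATP 100 to 400 μM. Three independent experiments, means ± SD.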

[3] = target: T2, LATS2 (Homo sapiens, UniProt Q9NRM7); test: Kinase assay; type: biochemical
T2 sequence (Q9NRM7 553-1088 limits assumed): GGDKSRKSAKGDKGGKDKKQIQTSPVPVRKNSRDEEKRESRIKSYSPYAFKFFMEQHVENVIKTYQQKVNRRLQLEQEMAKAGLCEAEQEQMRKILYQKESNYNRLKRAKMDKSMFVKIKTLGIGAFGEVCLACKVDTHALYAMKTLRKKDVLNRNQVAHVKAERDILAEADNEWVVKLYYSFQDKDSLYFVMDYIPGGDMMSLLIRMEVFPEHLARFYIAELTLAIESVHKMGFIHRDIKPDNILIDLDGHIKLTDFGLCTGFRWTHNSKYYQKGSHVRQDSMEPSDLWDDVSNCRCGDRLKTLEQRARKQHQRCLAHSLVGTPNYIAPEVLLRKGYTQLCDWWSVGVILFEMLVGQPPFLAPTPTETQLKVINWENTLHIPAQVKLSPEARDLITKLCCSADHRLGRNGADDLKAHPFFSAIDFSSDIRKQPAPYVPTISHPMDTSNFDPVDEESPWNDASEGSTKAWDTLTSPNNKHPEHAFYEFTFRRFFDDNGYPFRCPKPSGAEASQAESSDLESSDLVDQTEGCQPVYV
In short: as §1

[4] = target: MSK1 (Homo sapiens, UniProt O75582); test: Kinase panel assay; type: biochemical
Chain of MSK1 (O75582 whole entry): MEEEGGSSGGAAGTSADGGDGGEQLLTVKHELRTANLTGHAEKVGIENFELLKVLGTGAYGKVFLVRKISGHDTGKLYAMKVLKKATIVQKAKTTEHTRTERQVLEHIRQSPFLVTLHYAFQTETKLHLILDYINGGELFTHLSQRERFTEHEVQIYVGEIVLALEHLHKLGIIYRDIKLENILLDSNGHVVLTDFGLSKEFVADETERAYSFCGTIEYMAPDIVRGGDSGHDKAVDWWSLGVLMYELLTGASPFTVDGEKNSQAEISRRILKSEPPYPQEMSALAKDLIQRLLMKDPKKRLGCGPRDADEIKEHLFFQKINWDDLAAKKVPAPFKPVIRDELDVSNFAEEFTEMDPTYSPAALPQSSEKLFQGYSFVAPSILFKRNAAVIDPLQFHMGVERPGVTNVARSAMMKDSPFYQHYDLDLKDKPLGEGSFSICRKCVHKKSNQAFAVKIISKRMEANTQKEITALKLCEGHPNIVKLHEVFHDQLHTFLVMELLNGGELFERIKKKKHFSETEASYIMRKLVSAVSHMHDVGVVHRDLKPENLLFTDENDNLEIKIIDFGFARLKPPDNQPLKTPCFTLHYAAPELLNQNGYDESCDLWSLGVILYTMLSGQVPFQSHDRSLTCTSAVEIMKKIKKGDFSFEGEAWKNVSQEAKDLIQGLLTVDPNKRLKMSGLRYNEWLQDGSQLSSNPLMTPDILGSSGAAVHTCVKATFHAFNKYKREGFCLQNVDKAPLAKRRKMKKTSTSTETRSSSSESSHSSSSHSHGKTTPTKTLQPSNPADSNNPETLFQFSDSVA

[5] = target: p70S6K (Homo sapiens, UniProt P23443); test: Kinase panel assay; type: biochemical
Chain of p70S6K (P23443 whole entry): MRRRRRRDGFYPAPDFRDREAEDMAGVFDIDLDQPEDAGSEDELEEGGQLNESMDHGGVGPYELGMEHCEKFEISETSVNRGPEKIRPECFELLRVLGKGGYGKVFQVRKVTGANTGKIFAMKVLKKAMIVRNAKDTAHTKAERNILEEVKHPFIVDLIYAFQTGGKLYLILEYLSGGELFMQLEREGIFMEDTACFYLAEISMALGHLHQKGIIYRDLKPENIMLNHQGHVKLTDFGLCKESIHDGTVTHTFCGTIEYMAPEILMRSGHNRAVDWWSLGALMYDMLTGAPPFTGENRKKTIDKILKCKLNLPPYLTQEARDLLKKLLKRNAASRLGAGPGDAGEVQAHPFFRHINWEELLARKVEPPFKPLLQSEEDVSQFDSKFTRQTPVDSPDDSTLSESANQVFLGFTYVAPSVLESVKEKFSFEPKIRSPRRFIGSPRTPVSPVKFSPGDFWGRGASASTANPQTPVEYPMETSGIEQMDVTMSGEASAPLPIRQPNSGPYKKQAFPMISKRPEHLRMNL

[6] = target: PKACα (Homo sapiens, UniProt P17612); test: Kinase panel assay; type: biochemical
[7] = target: PKACβ (Homo sapiens, UniProt P22694); test: Kinase panel assay; type: biochemical
[8] = target: T3, SGK2 (Homo sapiens, UniProt Q9HBY8); test: Kinase panel assay; type: biochemical
T3 sequence (Q9HBY8 1-367): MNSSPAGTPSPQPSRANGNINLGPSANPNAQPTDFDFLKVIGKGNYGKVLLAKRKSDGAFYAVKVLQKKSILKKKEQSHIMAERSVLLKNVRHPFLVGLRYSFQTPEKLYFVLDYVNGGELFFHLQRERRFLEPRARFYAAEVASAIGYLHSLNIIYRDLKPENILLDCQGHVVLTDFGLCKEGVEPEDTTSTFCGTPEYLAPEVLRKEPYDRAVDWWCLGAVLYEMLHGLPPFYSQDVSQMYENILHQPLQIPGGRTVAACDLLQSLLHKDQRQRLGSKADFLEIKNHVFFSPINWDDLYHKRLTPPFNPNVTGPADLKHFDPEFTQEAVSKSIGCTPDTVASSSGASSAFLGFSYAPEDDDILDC

[9] = target: T4, SGK3 (Homo sapiens, UniProt Q96BR1); test: Kinase panel assay; type: biochemical
T4 sequence (Q96BR1 1-496): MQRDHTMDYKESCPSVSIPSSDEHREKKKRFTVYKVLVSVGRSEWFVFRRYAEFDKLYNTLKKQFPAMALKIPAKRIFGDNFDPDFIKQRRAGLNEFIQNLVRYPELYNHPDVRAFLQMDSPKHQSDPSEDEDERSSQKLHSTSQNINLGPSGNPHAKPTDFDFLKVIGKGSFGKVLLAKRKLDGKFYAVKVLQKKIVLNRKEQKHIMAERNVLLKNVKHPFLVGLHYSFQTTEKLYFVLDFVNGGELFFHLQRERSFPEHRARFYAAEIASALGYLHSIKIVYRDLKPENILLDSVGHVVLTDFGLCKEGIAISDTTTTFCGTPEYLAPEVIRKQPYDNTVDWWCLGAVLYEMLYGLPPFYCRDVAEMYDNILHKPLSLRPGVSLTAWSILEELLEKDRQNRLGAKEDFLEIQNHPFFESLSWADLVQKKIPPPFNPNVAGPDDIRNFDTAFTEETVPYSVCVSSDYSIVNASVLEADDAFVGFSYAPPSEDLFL

[10] = test system: SKOV3 cells; test: Growth in gellan gum–containing medium; type: cell-based, Human; settings: 10 μM, maximally effective concentration
In short: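 SKOV3 cells were suspended in medium with 0.015% (w/v) gellan gum and seeded at 2000 cells/well in 96-well flat-bottom low-attachment plates, 37 °C, 5% CO2. A test compound concentration series or DMSO vehicle was applied for 4 days. Cell number was read by ATP assay and expressed as % of DMSO control.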

[11] = test system: SKOV3 cells; test: Growth in 2D monolayer culture, ATP assay; type: cell-based, Human; settings: 10 μM; Fig. 1D
In short: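 SKOV3 monolayers were grown in medium without gellan gum on cell-attachable 96-well flat-bottom plates at 700 cells/well, 37 °C, 5% CO2, humidified. Cultures received 10 μM test compound or DMSO vehicle. Cell number was followed over time by ATP assay, and each day's value was normalized to day 0.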

[12] = test system: MDCK cells; test: Cyst culture in Matrigel; type: cell-based, canine; settings: 10 μM, 6 days
In short: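 MDCK cells at 1.1 × 10^4 cells/ml in medium with 0.2% Matrigel GFR were plated onto a pre-set Matrigel GFR layer (15 min, 37 °C). Medium holding 10-fold concentrated test compound or DMSO was added, and plates were incubated for 6 days at 37 °C. Cysts (>30 μm diameter) were counted and sized by automated imaging. Three independent experiments, means ± SD, Student's t test.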

[13] = test system: mouse intestinal organoids; test: Organoid culture in Matrigel; type: cell-based; settings: 10 μM, up to 9 days, vs vehicle
[14] = test system: A431 cells; test: Hanging drop cell culture, ATP assay; type: cell-based, Human; settings: 10 μM, 2 days
In short: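 A431 cells at 50,000 cells/ml received 10 μM test compound or DMSO. They were then hung as 10 μl drops (15 per lid) over a PBS-filled dish and cultured 2 days at 37 °C. Pooled drops were assayed for cell number by ATP assay, as % of DMSO control. 11 independent experiments, means ± SD, Student's t test.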

[15] = test system: LATS1-deleted or LATS2-deleted SKOV3 cells; test: Growth of LATS knockout cells in U-bottom low-attachment plates, ATP assay; type: cell-based, Human; settings: 10 μM, 4 days

## Verteporfin
[1]
  effect on the growth-promoting effect of GA-017: abolished the growth-promoting effect of GA-017

## CC/C(=N\NC(=O)C(C)Nc1ccccc1)c1ccc(O)c(C)c1O (stereo not shown) [GA-002, (E)-N'-(1-(2,4-dihydroxy-3-methylphenyl)propylidene)-2-(phenylamino)propanehydrazide]
[2]; compared with GA-017, Fig. S7
  inhibition of LATS1: comparable inhibition
[3]; compared with GA-017, Fig. S7
  inhibition of LATS2: comparable inhibition

## CC/C(=N\NC(=O)NCc1cccc(O)c1)c1ccc(O)c(C)c1O [GA-017, (E)-2-(1-(2,4-dihydroxy-3-methylphenyl)propylidene)-N-(3-hydroxybenzyl)hydrazine-1-carboxamide]
[4]
  IC50: < 40 nM
[5]
  IC50: < 40 nM
[6]
  IC50: < 40 nM
[7]
  IC50: < 40 nM
[8]
  IC50: < 40 nM
[9]
  IC50: < 40 nM
[10]
  increase in the number of SKOV3 cells: over 2 fold
[11]
  cell growth under 2D conditions: did not affect cell growth
[2]
  IC50: 4.1 ± 0.79 nM
  Ki: 0.58 ± 0.11 nM
[3]
  IC50: 3.92 ± 0.42 nM
  Ki: 0.25 ± 0.03 nM
[12]
  number of cysts versus vehicle control (DMSO): 1.5 fold
[13]
  ex vivo formation of intestinal organoids: significantly enhanced the ex vivo formation of intestinal organoids
[14]
  growth of spheroids formed in hanging drops: promoted the growth of spheroids
[15]
  growth-promoting effect on LATS1- or LATS2-deleted cells: did not exhibit a growth-promoting effect
